Measurements from ChEMBL document CHEMBL4842372, “Discovery of ARD-2585 as an Exceptionally Potent and Orally Active PROTAC Degrader of Androgen Receptor for the Treatment of Advanced Prostate Cancer” (J Med Chem, 2021).
Activity calls are given as the source filed them. The calls are words filed in the database; no cut-off is given here.

Legend:
[1] = test system: VCaP; experiment: Growth inhibition of human VCaP cells assessed as cell viability by WST-8 assay; type: functional, cell-based
[2] = Drug distribution in plasma of CB17:SCID mouse xenografted with human VCaP cells at 20 mg/kg, po measured at 24 hrs by LCMS analysis; type: ADME, organism-based
Outline: (§1)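 Tumor-bearing male CB17 SCID mice (VCaP xenografts) given one 20 mg/kg oral dose in 100% PEG200, three mice per time point; plasma, tumor, liver, kidney, prostate and heart taken at 1, 6 and 24 h; tissues homogenised in water/acetonitrile, protein precipitated with cold acetonitrile, drug quantified by LC–MS/MS; ratios are tissue over plasma level.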

[3] = Drug distribution in prostate gland of CB17:SCID mouse xenografted with human VCaP cells at 20 mg/kg, po measured at 24 hrs by LCMS analysis; type: ADME, organism-based; details: read-out: Drug uptake; outline: as §1
[4] = test system: VCaP; experiment: Antitumor activity against human VCaP cells xenografted in CB17:SCID mouse assessed as reduction in AR protein level in tumor at 10 mg/kg, po for 3 days measured at 3 hrs by Western blot analysis; type: functional; details: 72 h, time 3 day
Outline: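 Male CB17 SCID mice bearing subcutaneous VCaP tumors (5 × 10^6 cells in Matrigel); dosed by oral gavage in 100% PEG200 at 10 mg/kg daily for 3 days; tumors harvested 3, 6 and 24 h post-dose, lysed in RIPA, Western blot for AR with GAPDH loading control, bands quantified by densitometry relative to loading control.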

[5] = Drug distribution in liver of CB17:SCID mouse xenografted with human VCaP cells at 20 mg/kg, po measured at 1 hrs by LCMS analysis; type: ADME, organism-based; details: read-out: Drug uptake; outline: as §1
[6] = Drug distribution in CB17:SCID mouse xenografted with human VCaP cells assessed as liver to plasma ratio at 20 mg/kg, po measured at 1 hrs by LCMS analysis; type: ADME, organism-based; outline: as §1
[7] = Drug distribution in CB17:SCID mouse xenografted with human VCaP cells assessed as kidney to plasma ratio at 20 mg/kg, po measured at 1 hrs by LCMS analysis; type: ADME, organism-based; outline: as §1
[8] = Drug distribution in CB17:SCID mouse xenografted with human VCaP cells assessed as heart to plasma ratio at 20 mg/kg, po measured at 1 hrs by LCMS analysis; type: ADME, organism-based; outline: as §1
[9] = Drug distribution in CB17:SCID mouse xenografted with human VCaP cells assessed as tumor to plasma ratio at 20 mg/kg, po measured at 6 hrs by LCMS analysis; type: ADME, organism-based; outline: as §1
[10] = Drug distribution in CB17:SCID mouse xenografted with human VCaP cells assessed as kidney to plasma ratio at 20 mg/kg, po measured at 6 hrs by LCMS analysis; type: ADME, organism-based; outline: as §1
[11] = Drug distribution in CB17:SCID mouse xenografted with human VCaP cells assessed as prostate gland to plasma ratio at 20 mg/kg, po measured at 6 hrs by LCMS analysis; type: ADME, organism-based; outline: as §1
[12] = Drug distribution in CB17:SCID mouse xenografted with human VCaP cells assessed as heart to plasma ratio at 20 mg/kg, po measured at 6 hrs by LCMS analysis; type: ADME, organism-based; outline: as §1
[13] = Drug distribution in CB17:SCID mouse xenografted with human VCaP cells assessed as tumor to plasma ratio at 20 mg/kg, po measured at 24 hrs by LCMS analysis; type: ADME, organism-based; outline: as §1
[14] = Drug distribution in liver of CB17:SCID mouse xenografted with human VCaP cells at 20 mg/kg, po measured at 24 hrs by LCMS analysis; type: ADME, organism-based; details: read-out: Drug uptake; outline: as §1
[15] = Drug distribution in heart of CB17:SCID mouse xenografted with human VCaP cells at 20 mg/kg, po measured at 24 hrs by LCMS analysis; type: ADME, organism-based; details: read-out: Drug uptake; outline: as §1
[16] = test system: VCaP; experiment: Antitumor activity against human VCaP cells xenografted in CB17:SCID mouse assessed as tumor growth inhibition at 40 mg/kg, po treated for 37 days relative to control; type: functional; details: 888 h, time 37 day, read-out: TGI
[17] = test system: Protein cereblon/Androgen receptor (Homo sapiens), P10275+Q96SW2 [T878A]; experiment: Protac activity at CRBN/AR T878A mutant in human LNCaP cells assessed as reduction in AR protein level at 0.3 nM after 24 hrs by Western blot analysis relative to control; type: cell-based
Outline: (§2)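 Western blot of AR after 24 h exposure to a concentration series in ATCC-derived cells, all with 10% FBS at 37 °C and 5% CO2: LNCaP and 22Rv1 in RPMI1640, VCaP in DMEM with Glutamax, MDA-PCa-2b in F-12K. Lysis in RIPA with protease and phosphatase inhibitors, then 4–12% SDS-PAGE and PVDF transfer. Band minus background is normalised to GAPDH.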

[18] = target: T1, Protein cereblon/Androgen receptor (Homo sapiens, UniProt P10275+Q96SW2); experiment: Protac activity at CRBN/AR in human 22Rv1 cells assessed as reduction in AR protein level at 0.1 nM after 24 hrs by Western blot analysis relative to control; type: cell-based; outline: as §2
T1 sequence (P10275 whole entry, looked up): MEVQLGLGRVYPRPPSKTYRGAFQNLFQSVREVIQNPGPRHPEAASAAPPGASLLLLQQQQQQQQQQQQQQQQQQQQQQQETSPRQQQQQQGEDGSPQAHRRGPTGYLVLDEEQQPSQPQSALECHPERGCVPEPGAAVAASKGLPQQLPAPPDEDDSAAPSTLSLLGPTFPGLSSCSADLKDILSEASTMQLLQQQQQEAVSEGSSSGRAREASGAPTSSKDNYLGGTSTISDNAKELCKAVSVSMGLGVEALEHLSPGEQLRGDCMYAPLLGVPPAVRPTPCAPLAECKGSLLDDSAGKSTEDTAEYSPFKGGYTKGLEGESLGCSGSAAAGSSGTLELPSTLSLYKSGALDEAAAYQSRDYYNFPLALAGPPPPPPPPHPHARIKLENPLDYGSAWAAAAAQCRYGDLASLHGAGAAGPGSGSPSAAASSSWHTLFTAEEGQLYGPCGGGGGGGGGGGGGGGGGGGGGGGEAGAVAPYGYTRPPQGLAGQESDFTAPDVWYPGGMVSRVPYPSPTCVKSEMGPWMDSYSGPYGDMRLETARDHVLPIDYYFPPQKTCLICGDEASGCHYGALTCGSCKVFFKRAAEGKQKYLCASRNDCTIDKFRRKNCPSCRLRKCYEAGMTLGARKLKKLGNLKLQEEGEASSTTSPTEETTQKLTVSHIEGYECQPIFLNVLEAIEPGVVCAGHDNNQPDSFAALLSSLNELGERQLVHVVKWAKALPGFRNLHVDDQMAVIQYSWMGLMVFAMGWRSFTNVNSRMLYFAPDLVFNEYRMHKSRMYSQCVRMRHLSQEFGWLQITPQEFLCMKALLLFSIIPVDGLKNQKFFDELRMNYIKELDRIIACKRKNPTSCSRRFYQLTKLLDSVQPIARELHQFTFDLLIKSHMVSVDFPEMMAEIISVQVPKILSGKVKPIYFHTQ
T1 sequence (Q96SW2 whole entry, looked up): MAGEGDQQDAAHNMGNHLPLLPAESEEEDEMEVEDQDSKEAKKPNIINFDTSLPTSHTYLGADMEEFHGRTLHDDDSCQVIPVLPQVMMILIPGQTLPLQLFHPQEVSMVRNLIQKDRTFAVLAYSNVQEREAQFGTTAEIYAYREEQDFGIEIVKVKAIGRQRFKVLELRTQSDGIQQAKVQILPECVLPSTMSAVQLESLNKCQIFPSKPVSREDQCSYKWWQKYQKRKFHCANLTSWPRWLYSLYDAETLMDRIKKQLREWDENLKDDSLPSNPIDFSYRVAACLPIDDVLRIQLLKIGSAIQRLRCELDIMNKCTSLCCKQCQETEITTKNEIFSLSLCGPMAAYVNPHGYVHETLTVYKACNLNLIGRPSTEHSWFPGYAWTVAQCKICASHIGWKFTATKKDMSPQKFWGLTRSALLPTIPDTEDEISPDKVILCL

[19] = test system: VCaP; experiment: Potency index, ratio of ARV-110 IC50 to compound IC50 for reduction in AR degradation human VCaP cells after 24 hrs by Western blot analysis; type: functional
[20] = target: Protein cereblon/Androgen receptor (Homo sapiens, UniProt P10275+Q96SW2, T878A); details: lncap
Sequence of Protein cereblon/Androgen receptor (Homo sapiens, UniProt P10275+Q96SW2, T878A) (P10275 whole entry T878A, stated change not applied): as the sequence (P10275 whole entry, looked up) above, with T878A counted along it
Sequence of Protein cereblon/Androgen receptor (Homo sapiens, UniProt P10275+Q96SW2, T878A) (Q96SW2 whole entry, stated change not applied): as the sequence (Q96SW2 whole entry, looked up) above

[21] = target: T1, Protein cereblon/Androgen receptor; experiment: Protac activity at CRBN/AR in human VCaP cells assessed as reduction in AR protein level at 100 nM after 3 hrs in presence of MG-132 by Western blot analysis
[22] = target: T1, Protein cereblon/Androgen receptor; experiment: Protac activity at CRBN/AR in human VCaP cells assessed as reduction in AR protein level at 100 nM after 3 hrs in presence of MLN4924 by Western blot analysis
[23] = test system: Protein cereblon/Androgen receptor (Homo sapiens), P10275+Q96SW2 [T878A]; experiment: Protac activity at CRBN/AR T878A mutant in human LNCaP cells assessed as reduction in AR protein level at 100 nM after 3 hrs in presence of MLN4924 by Western blot analysis
[24] = target: T1, Protein cereblon/Androgen receptor; experiment: Protac activity at CRBN/AR in human VCaP cells assessed as reduction in AR protein level at 100 nM after 3 hrs in presence of N-((1r,4r)-4-((3-chloro-4-cyanophenyl)(methyl)amino)cyclohexyl)-4-(4-methylpiperazin-1-yl)benzamide by Western blot analysis
[25] = test system: Protein cereblon/Androgen receptor (Homo sapiens), P10275+Q96SW2 [T878A]; experiment: Protac activity at CRBN/AR T878A mutant in human LNCaP cells assessed as reduction in AR protein level at 100 nM after 3 hrs in presence of N-((1r,4r)-4-((3-chloro-4-cyanophenyl)(methyl)amino)cyclohexyl)-4-(4-methylpiperazin-1-yl)benzamide by Western blot analysis

CN(c1ccc(C#N)c(Cl)c1)[C@H]1CC[C@H](NC(=O)c2ccc(N3CCN(C4CN(c5ccc6c(c5)C(=O)N(C5CCC(=O)NC5=O)C6=O)C4)CC3)cc2)CC1 (stereo not given in full)
IC50 [1]: 1.5 nM | concentration at 24 h [2]: 102 ng/mL | concentration at 24 h [3]: 107 ng/g | inhibition in vivo at 10 mg/kg [4]: 78% | concentration at 1 h [5]: 2640 ng/g | Kp at 1 h [6]: 37.7 | Kp at 1 h [7]: 6.2 | Kp at 1 h [8]: 3 | Kp at 6 h [9]: 1.5 | Kp at 6 h [10]: 4.9 | Kp at 6 h [11]: 0.6 | Kp at 6 h [12]: 2.5 | Kp at 24 h [13]: 1.4 | concentration at 24 h [14]: 6870 ng/g | concentration at 24 h [15]: 683 ng/g | inhibition in vivo at 40 mg/kg [16]: 65.9% | inhibition [17]: > 80% | inhibition [18]: > 80% | Ratio [19]: 30 | DC50 [20]: 0.1 nM | Activity [21]: inactive | Activity [22]: inactive | Activity [23]: inactive | Activity [24]: inactive | Activity [25]: inactive
